Source: PubChem BioAssay
Compounds with a hit are over-represented: about 1.4% of the library has one in this group of screens.
TNAP inh no acc – human TNAP enzyme inhibitors, primary screen, biochemical, luminescent, no phosphate acceptor, uHTS; purified TNAP, CDP-star luminescence, 30 min; actives 0.26% (n = 200,000); inhibition, % at 20 µM; Alkaline phosphatase, tissue-nonspecific isozyme (Homo sapiens), P05186;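 active = tissue-nonspecific alkaline phosphatase inhibition above about 50% at 20 µM in the single-dose screen, limit read from the data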;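 also: 0% = DMSO negative control and 100% = EDTA positive control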
Target sequence (P05186 whole entry, looked up): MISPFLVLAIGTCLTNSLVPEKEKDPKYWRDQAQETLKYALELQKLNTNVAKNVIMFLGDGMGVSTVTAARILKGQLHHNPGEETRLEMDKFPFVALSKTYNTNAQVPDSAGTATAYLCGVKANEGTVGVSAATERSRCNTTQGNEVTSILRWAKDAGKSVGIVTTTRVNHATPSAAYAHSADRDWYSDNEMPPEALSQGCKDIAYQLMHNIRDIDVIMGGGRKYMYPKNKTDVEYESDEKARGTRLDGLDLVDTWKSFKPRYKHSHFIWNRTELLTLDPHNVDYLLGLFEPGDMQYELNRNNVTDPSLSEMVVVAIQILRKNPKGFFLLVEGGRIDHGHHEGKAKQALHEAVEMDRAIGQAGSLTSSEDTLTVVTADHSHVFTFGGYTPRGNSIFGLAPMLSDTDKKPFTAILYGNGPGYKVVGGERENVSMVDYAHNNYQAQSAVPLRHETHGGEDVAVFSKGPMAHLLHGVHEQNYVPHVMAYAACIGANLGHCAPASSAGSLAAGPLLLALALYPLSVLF
TNAP act hiacc – TNAP activators at high phosphate acceptor level, primary screen, biochemical, luminescence, uHTS | purified TNAP, CDP-star luminescence, 1 M DEA, 30 min; stronger effect = higher value; 0 = EDTA background, 1 = DMSO-only activity | 200,000 tested, under 10 active | activation factor at 20 µM | Alkaline phosphatase, tissue-nonspecific isozyme (Homo sapiens), P05186;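 active = activation factor at least 2 at 20 µM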
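Test system – human TNAP · Doses – 20 µM single point · Incubation – 30 min, room temperature · Signal – luminescent substrate turnover signal · Read-out basis – activation factor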
TNAP inh hi DEA – human TNAP enzyme inhibitors, primary screen, biochemical, luminescent, high phosphate acceptor level, uHTS. AID 1135, 2008. actives 0.03% (n = 200,000). inhibition, % at 20 µM. Alkaline phosphatase, tissue-nonspecific isozyme (Homo sapiens), P05186. purified TNAP, CDP-star luminescence, 1 M DEA;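 active = over 50% inhibition of tissue-nonspecific alkaline phosphatase at 20 µM in the single-dose screen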;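 also: plate controls were DMSO wells for no effect and EDTA-quenched wells as full inhibition for full effect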
CHT allo act – CHT positive allosteric modulators, primary screen, cell-based, membrane potential dye, choline EC20; High affinity choline transporter 1 (Homo sapiens), Q9GZV3; CHT-expressing cells; stronger effect = higher value; LV-AA mutant CHT in HEK293 cells; B-score at 10 µM; actives 0.49% (n = 310,000);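 active = initial fluorescence not abnormally high and integrated response B-score, plate-corrected, over 3 SD above library mean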
CHT inh – inhibitors of human choline transporter CHT. B-score at 10 µM. CHT-expressing cells, membrane potential dye, choline response; stronger effect = lower value. High affinity choline transporter 1 (Homo sapiens), Q9GZV3. actives 0.86% (n = 310,000);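 active = B-score over 3 SD under the library average, and starting fluorescence ratio not unusually high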;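 also: choline stimulus applied at its EC90 after an EC20 pre-addition; B-score computed on integrated fluorescence ratio after choline addition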
ABCB6 inh MLPCN – ABCB6 transporter inhibitors, primary screen, K562-ABCB6 cells, flow cytometry, MLPCN library; fluorescence ratio to DMSO, % at 10 µM; K562-ABCB6 porphyrin accumulation, 1 h; stronger effect = lower value; AID 602162, 2011; ATP-binding cassette sub-family B member 6 (Homo sapiens), Q9NP58; actives 0.19% (n = 360,000);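 active = fluorescence ratio to DMSO below 75%, the collection mean minus 3 SD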;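 also: signal is porphyrin accumulated inside mitochondria; 100% equals median channel fluorescence of DMSO control wells; lower ratio means ABCB6 inhibition with less porphyrin fluorescence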
CHT act confirm – CHT activators, confirmation, cell-based, membrane potential dye, duplicate; shares compounds with CHT allo act; CHT-expressing cells, membrane potential dye fluorescence (FDSS); % of choline EC20–EC90 response window; HEK293 expressing CHT LV-AA mutant; choline added at its EC20; activation, % at 10 µM; actives 91% (n = 2,500); AID 504833, 2011;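 active = primary screen active, with duplicate mean activation above negative control mean plus 3 SD, cut at about 11% in these data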
HEK293 MP dye – membrane potential response in parental HEK293 cells, counter-screen for CHT activator project, cell-based, membrane potential dye. shares compounds with CHT allo act. AID 623908, 2012. ratio readout change at 10 µM, hits read low. actives 62% (n = 2,500). membrane potential dye fluorescence (FDSS); measured after EC20 choline addition;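 active = duplicate-averaged ratio beyond 3 SD from buffer wells, up or down, though filed actives are nearly all decreases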
Active calls of the source: *; i = inactive; . = not tested or not shown.

SMILES | TNAP inh no acc | TNAP act hiacc | TNAP inh hi DEA | CHT allo act | CHT inh | ABCB6 inh MLPCN | CHT act confirm | HEK293 MP dye
COc1ccc(C2c3cc(OC)c(OC)cc3CCN2C(=O)c2cccc([N+](=O)[O-])c2)cc1OC (configuration not stated) | . | . | . | i | i | 94 | 29* | i
Cn1cccc/c1=N\c1cccc[n+]1C | . | . | . | i | i | 102 | 67* | -56*
CCCCC1(C)OC(=O)C(=Cc2ccc(N(C)C)cc2)C(=O)O1 (configuration not stated) | 3 | 1 | 2 | i | i | 117 | . | .
CCOc1ccc(/C=C2\SC(=S)N(CCC(=O)O)C2=O)cc1 | . | . | . | i | i | 100 | . | .
CCCc1cc(=O)oc2cc(OCC(=O)NCCCN3CCOCC3)ccc12 | . | . | . | i | i | 96 | 37* | -35*
Cc1nc2ccc(Cc3ccc4nc(C)[nH]c4c3)cc2[nH]1 | -19 | 1 | 0 | 7.5* | i | 106 | 59* | -54*
COc1ccc(C(=O)CN2CCN(c3cc(C)nc4ccccc34)CC2)cc1 | . | . | . | 8.5* | i | 99 | 64* | -78*
COc1ccc(CC(=O)OCC(=O)NCc2ccco2)cc1 | . | . | . | 7* | i | 90 | -6 | i
Fc1ccc(-n2ncc3c(SCc4cccnc4)ncnc32)cc1 | -12 | 1.1 | -6 | i | i | 99 | . | .
O=C1/C(=C/c2cccc(O)c2)SC(=S)N1CC1CCCO1 (configuration not stated) | . | . | . | i | i | 96 | . | .
CCC(C)(C)NC(=O)C(c1ccccc1)N(Cc1cccs1)C(=O)Cn1nnc2ccccc21 (configuration not stated) | . | . | . | i | i | 96 | 19* | i
Cn1c(=O)c(=O)n(C)c2cc(S(=O)(=O)N3CCC(N4CCCCC4)CC3)ccc21 | . | . | . | 10* | i | 93 | 77* | -77*
Cn1c(=O)n(C)c2cc([N+](=O)[O-])c(N3CCN(CCO)CC3)cc21 | -4 | 1 | 0 | 9.3* | i | 94 | 53* | -70*
COc1ccc(-n2c(-c3ccc(Br)cc3)c[n+]3c2CCC3)cc1 | -4 | 1 | -2 | i | i | 99 | . | .
CN1CCc2c(sc(NC(=O)c3ccc(S(=O)(=O)N4CCOCC4)cc3)c2C(N)=O)C1 | 2 | 0.9 | 11 | 6.6* | i | 108 | 67* | -63*
Cc1ccc([C@H]2C[C@@H](O)[C@H](n3cc(C4CC4)nn3)CN2C(=O)c2cccs2)cc1 | . | . | . | . | . | 100 | . | .
O=C(c1ccc2c(c1)OCO2)C1CCCN(Cc2c(F)ccc(F)c2F)C1 (configuration not stated) | . | . | . | i | i | 99 | . | .
C(=N\NC1=NCCN1)/c1ccncc1 | . | . | . | 6.4* | i | 98 | 54* | -54*
